Results taken from ChEMBL document CHEMBL4304834, “3-Amino-chromanes and Tetrahydroquinolines as Selective 5-HT2B, 5-HT7, or σ1 Receptor Ligands” (ACS Med Chem Lett, 2019).

Assays:
Assay type in all cases: cell-based
[1] = target: T1, Muscarinic acetylcholine receptor M4 (Homo sapiens, UniProt P08173); assay: Displacement of [3H]-QNB/[3H]-NMS from human recombinant Muscarinic acetylcholine M4 receptor expressed in stable CHO cells after 90 mins by microbeta scintillation counting method
T1 sequence (P08173 whole entry): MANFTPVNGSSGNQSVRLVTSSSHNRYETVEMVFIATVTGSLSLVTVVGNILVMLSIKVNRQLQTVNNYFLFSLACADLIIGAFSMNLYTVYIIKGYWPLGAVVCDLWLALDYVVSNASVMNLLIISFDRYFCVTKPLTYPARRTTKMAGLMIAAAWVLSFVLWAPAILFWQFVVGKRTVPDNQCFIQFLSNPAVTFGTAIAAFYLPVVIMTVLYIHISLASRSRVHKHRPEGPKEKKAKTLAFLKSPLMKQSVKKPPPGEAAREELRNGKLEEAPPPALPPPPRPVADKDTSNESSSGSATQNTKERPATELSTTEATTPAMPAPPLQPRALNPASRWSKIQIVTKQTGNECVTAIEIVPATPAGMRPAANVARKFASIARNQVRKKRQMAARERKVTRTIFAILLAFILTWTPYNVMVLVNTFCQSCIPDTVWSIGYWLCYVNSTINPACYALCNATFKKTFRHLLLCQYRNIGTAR
Summary of the method: (§1)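 Radioligand binding was run by the NIMH Psychoactive Drug Screening Program. Compounds were first screened at 10 μM. Those giving ≥50% binding were taken to full competition curves. Ki is reported as pKi from a sigmoidal curve fit of triplicate measurements in a single experiment; the error is the curve-fit error.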

[2] = target: T2, D(4) dopamine receptor (Homo sapiens) (UniProt P21917); assay: Displacement of [3H]-methylspiperone from human recombinant dopamine D4 receptor expressed in Stable HEK cells at 10 uM after 90 mins by microbeta scintillation counting method relative to control
T2 sequence (whole entry): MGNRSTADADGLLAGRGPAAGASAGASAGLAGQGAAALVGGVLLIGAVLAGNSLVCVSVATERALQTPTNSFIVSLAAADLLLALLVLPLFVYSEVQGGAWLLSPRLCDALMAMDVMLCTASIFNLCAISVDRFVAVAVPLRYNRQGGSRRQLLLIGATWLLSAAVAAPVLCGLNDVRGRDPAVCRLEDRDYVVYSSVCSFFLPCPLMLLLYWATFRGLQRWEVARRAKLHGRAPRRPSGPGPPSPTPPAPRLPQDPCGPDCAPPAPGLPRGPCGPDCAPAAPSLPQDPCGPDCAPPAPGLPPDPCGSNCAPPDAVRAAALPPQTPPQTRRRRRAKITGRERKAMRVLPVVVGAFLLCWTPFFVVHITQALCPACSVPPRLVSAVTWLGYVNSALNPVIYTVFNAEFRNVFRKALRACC

D(1A) dopamine receptor = D(1A) dopamine receptor (Homo sapiens, UniProt P21728); assay: Displacement of [3H]-SCH23390 from human recombinant dopamine D1 receptor expressed in HEKT cells after 90 mins by microbeta scintillation counting method; summary of the method: as §1
Sequence of D(1A) dopamine receptor (P21728 whole entry): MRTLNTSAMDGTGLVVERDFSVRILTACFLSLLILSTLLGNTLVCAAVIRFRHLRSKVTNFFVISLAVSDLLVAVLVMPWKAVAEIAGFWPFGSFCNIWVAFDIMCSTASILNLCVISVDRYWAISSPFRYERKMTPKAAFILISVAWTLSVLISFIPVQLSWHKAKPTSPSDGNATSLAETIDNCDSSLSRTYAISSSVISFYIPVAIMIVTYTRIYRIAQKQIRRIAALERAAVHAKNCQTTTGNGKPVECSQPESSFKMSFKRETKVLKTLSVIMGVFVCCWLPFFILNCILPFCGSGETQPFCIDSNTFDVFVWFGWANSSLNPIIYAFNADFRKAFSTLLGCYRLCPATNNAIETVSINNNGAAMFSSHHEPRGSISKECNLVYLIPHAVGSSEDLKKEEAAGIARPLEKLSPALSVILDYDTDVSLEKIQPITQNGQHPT

[3] = target: Sodium-dependent noradrenaline transporter (Homo sapiens, UniProt P23975); assay: Displacement of [3H]-Nisoxetine from human recombinant NET receptor expressed in stable HEK cells after 90 mins by microbeta scintillation counting method
Sequence of Sodium-dependent noradrenaline transporter (P23975 whole entry): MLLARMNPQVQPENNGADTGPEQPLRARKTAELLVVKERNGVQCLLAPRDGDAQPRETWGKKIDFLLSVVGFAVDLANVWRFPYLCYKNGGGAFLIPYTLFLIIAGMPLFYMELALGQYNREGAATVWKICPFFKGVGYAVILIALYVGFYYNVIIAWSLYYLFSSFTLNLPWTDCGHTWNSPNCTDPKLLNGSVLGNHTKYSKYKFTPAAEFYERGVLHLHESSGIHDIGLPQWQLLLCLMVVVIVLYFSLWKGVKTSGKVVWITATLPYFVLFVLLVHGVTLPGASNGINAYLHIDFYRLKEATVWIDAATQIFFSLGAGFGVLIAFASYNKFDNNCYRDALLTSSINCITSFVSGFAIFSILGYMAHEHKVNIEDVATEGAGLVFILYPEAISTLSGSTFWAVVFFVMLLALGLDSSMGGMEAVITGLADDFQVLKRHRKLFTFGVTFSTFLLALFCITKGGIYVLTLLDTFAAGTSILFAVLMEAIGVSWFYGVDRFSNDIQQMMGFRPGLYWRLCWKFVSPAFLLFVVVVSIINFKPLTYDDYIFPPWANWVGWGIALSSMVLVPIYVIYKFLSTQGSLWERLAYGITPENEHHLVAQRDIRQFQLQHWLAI
Summary of the method: (§2)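 Radioligand binding run by the NIMH Psychoactive Drug Screening Program. […] Otherwise Ki comes from sigmoidal curve fits of triplicate measurements in a single experiment, or is averaged over repeated experiments each run in triplicate.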

[4] = target: T3, 5-hydroxytryptamine receptor 1A (Homo sapiens, UniProt P08908); assay: Displacement of [3H]-Way100635 from human recombinant 5-HT1A expressed in stable CHO cells after 90 mins by microbeta scintillation counting method
T3 sequence (P08908 whole entry): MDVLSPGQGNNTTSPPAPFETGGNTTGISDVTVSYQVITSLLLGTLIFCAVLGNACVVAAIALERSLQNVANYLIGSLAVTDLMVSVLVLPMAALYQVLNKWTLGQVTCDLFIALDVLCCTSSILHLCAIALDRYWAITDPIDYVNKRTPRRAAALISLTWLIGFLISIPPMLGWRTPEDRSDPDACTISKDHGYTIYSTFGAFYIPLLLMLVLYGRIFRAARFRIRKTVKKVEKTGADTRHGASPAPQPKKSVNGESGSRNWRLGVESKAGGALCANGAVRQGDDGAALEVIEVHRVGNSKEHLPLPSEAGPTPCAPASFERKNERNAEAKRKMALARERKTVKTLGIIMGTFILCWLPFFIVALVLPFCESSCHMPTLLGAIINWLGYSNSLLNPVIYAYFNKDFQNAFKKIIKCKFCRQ
Summary of the method: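 Run by NIMH Psychoactive Drug Screening Program. Otherwise, competition binding curves are generated and pKi is taken from a sigmoidal curve fit. Data are either triplicate measurements within one experiment, with the error from the fit, or the mean of repeated experiments, each run in triplicate.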

[5] = target: Sodium-dependent dopamine transporter (Homo sapiens, UniProt Q01959); assay: Displacement of [3H]-Win35428 from human recombinant DAT receptor expressed in stable HEK cells after 90 mins by microbeta scintillation counting method; summary of the method: as §1
Sequence of Sodium-dependent dopamine transporter (Q01959 whole entry): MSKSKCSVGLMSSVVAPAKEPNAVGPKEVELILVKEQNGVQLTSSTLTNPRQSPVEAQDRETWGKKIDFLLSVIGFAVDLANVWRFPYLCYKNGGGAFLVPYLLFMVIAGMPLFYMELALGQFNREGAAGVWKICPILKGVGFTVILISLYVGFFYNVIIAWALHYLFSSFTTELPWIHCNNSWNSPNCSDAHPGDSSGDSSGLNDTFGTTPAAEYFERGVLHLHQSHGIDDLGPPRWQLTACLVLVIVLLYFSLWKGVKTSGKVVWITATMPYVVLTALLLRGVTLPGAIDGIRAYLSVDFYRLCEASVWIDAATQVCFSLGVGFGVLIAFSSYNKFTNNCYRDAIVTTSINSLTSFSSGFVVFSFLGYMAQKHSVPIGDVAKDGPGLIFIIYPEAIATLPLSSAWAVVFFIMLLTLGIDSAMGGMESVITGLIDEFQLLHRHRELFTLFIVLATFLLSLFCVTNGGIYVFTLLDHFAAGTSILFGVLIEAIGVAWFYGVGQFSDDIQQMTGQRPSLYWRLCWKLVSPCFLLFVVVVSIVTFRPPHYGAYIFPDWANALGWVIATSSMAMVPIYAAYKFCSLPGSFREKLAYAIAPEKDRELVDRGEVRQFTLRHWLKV

[6] = target: 5-hydroxytryptamine receptor 6 (Homo sapiens, UniProt P50406); assay: Displacement of [3H]-LSD from human recombinant 5-HT6 receptor expressed in stable HEK cells after 90 mins by microbeta scintillation counting method; summary of the method: as §2
Sequence of 5-hydroxytryptamine receptor 6 (P50406 whole entry): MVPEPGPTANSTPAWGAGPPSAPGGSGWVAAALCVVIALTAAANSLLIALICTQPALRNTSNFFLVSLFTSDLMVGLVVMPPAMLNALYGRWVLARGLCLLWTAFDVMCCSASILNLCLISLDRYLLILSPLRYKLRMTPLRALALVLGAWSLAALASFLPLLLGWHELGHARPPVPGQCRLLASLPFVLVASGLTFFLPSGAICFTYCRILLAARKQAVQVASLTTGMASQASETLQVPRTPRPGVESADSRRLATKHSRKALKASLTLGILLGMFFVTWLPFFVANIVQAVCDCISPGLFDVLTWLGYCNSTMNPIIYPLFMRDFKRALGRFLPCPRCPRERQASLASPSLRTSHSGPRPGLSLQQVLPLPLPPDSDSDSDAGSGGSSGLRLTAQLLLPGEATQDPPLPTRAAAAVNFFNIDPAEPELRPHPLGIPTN

D(2) dopamine receptor = D(2) dopamine receptor (Homo sapiens, UniProt P14416); assay: Displacement of [3H]-N-methylspiperone from human recombinant dopamine D2 receptor expressed in stable fibroblast cells at 10 uM after 90 mins by microbeta scintillation counting method relative to control; summary of the method: as §2
Sequence of D(2) dopamine receptor (P14416 whole entry): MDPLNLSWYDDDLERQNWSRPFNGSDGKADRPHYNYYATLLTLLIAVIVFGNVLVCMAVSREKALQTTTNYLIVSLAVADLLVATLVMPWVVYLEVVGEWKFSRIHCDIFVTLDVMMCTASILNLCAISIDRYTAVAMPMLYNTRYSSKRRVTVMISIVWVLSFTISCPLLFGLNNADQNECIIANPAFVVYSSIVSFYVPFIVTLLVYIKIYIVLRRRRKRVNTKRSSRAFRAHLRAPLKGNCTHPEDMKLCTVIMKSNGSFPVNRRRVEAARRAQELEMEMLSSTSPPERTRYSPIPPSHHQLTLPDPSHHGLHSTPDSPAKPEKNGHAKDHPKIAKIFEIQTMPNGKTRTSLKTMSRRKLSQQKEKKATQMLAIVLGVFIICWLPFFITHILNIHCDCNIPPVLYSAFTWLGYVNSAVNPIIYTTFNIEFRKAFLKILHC

[7] = target: T4, Alpha-2C adrenergic receptor (Homo sapiens) (UniProt P18825); assay: Displacement of [3H]-Rauwolscine from human recombinant adrenergic Alpha2C receptor expressed in stable MDCK cells at 10 uM after 90 mins by microbeta scintillation counting method relative to control
T4 sequence (whole entry): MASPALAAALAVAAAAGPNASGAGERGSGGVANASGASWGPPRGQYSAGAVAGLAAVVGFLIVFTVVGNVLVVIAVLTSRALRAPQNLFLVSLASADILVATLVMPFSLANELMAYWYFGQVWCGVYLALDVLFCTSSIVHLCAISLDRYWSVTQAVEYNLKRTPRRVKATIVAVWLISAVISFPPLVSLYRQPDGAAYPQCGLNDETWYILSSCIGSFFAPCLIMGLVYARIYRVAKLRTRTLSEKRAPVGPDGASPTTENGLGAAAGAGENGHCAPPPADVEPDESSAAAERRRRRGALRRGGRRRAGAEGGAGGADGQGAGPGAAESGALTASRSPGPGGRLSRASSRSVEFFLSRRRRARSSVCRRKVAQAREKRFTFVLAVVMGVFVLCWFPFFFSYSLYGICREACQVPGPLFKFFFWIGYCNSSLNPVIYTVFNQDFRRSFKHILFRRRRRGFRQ

Ki ([4]; cho, read-out: Ki) [nM]	Ki ([4]; read-out: Ki) [nM]	SMILES	Ki [1] [µM]	inhibition [2] [%]	Ki (D(1A) dopamine receptor) [µM]	Ki [3] [nM]	Ki ([4]; read-out: pKi (converted)) [nM]	Ki [5] [µM]	Ki [6] [µM]	inhibition (D(2) dopamine receptor) [%]	inhibition [7] [%]
		COc1cc(OC)c2c(c1)OC[C@@]1(C)NCC[C@@H]21 (racemic)	> 10	< 50	> 10	> 10000	1000	> 10	> 10	< 50	< 50
> 10000		C[C@@]12CN(c3ccccc3)c3ccccc3[C@@H]1CCN2 (racemic)	> 10		> 10	1580	> 10000	> 10	> 10		
		CC[C@H]1c2cc(OC)ccc2CC[C@@]1(C)N (racemic)	> 10	< 50	> 10	2510	631	5.01	> 10	< 50	< 50
		CC[C@H]1c2cc(C)ccc2OC[C@@]1(C)N (racemic)	> 10	< 50	> 10	316	2000	> 10	> 10	< 50	< 50
	74	CC[C@H]1c2ccccc2N(c2ccccc2)C[C@@]1(C)N (racemic)	> 10		> 10	398		3.16	> 10		
